Experimental findings from ChEMBL document CHEMBL4385668, “Synthesis and in vitro anticancer activity of new gemcitabine-nucleoside analogue dimers containing methyltriazole or ester-methyltriazole linker” (Bioorg Med Chem Lett, 2019) are described below.

One assay concerns HeLa. Description: Cytotoxicity in human HeLa cells assessed as reduction in cell viability incubated for 72 hrs by SRB assay.
Conditions: not given
Type of assay: functional, cell-based. The procedure, abridged: (§1)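 SRB assay of cell viability in human cancer lines (HeLa, KB, A549, U87, HepG2) and normal dermal fibroblasts (HDF). IC50 values are […] of three independent experiments.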
On the technique in general: The SRB assay estimates cell density from bound dye.
The term IC50 denotes the midpoint of a concentration-inhibition curve. With `Cc1cn([C@H]2C[C@H](O)[C@@H](Cn3cc(COC(=O)Nc4ccn([C@@H]5O[C@H](CO)[C@@H](O)C5(F)F)c(=O)n4)nn3)O2)c(=O)[nH]c1=O`, the IC50 is 13.5 µM.
As to `Cc1cn([C@H]2C[C@H](OC(=O)OC(C)(C)C)[C@@H](Cn3cc(CNc4ccn([C@@H]5O[C@H](CO)[C@@H](O)C5(F)F)c(=O)n4)nn3)O2)c(=O)[nH]c1=O`, the IC50 came to 6.3 µM.
Still for that read-out and setting: the same measure for `Cc1cn([C@H]2C[C@H](OC(=O)OC(C)(C)C)[C@@H](Cn3cc(COC(=O)Nc4ccn([C@@H]5O[C@H](CO)[C@@H](O)C5(F)F)c(=O)n4)nn3)O2)c(=O)[nH]c1=O`: 9.65 µM; for `O=C(Nc1ccn([C@@H]2O[C@H](Cn3cc(CNc4ccn([C@@H]5O[C@H](CO)[C@@H](O)C5(F)F)c(=O)n4)nn3)[C@@H](O)C2(F)F)c(=O)n1)OCc1ccccc1`: 4.23 µM.
Still for that read-out and setting: the value for `O=C(Nc1ccn([C@@H]2O[C@H](Cn3cc(CNc4ccn([C@@H]5O[C@H](CO)[C@@H](O)C5(F)F)c(=O)n4)nn3)[C@@H](OC(=O)c3ccccc3)C2(F)F)c(=O)n1)c1ccccc1` was 5.41 µM.

Another assay relates to KB. Nature of the assay: Cytotoxicity in human KB cells assessed as reduction in cell viability incubated for 72 hrs by SRB assay. Format: functional, cell-based.
Conditions: not given
The procedure, abridged: as §1
On to `Cc1cn([C@H]2C[C@H](O)[C@@H](Cn3cc(COC(=O)Nc4ccn([C@@H]5O[C@H](CO)[C@@H](O)C5(F)F)c(=O)n4)nn3)O2)c(=O)[nH]c1=O`, for which the half-inhibitory concentration (IC50) came to 13.1 µM.
For `Cc1cn([C@H]2C[C@H](OC(=O)OC(C)(C)C)[C@@H](Cn3cc(CNc4ccn([C@@H]5O[C@H](CO)[C@@H](O)C5(F)F)c(=O)n4)nn3)O2)c(=O)[nH]c1=O`, the 50% inhibitory concentration (IC50) is 7.07 µM.
On the same count and under the same terms, the same measure for `Cc1cn([C@H]2C[C@H](OC(=O)OC(C)(C)C)[C@@H](Cn3cc(COC(=O)Nc4ccn([C@@H]5O[C@H](CO)[C@@H](O)C5(F)F)c(=O)n4)nn3)O2)c(=O)[nH]c1=O`: 10.7 µM.
On the same count and under the same terms, the value for `O=C(Nc1ccn([C@@H]2O[C@H](Cn3cc(CNc4ccn([C@@H]5O[C@H](CO)[C@@H](O)C5(F)F)c(=O)n4)nn3)[C@@H](O)C2(F)F)c(=O)n1)OCc1ccccc1` was 4.14 µM; that for `O=C(Nc1ccn([C@@H]2O[C@H](Cn3cc(CNc4ccn([C@@H]5O[C@H](CO)[C@@H](O)C5(F)F)c(=O)n4)nn3)[C@@H](OC(=O)c3ccccc3)C2(F)F)c(=O)n1)c1ccccc1` was 5.34 µM.

The test system of the next assay is A549. Description: Cytotoxicity in human A549 cells assessed as reduction in cell viability incubated for 72 hrs by SRB assay. The settings on record: A549, 72 h. Type of assay: functional, cell-based. The procedure, abridged: as §1
For `Cc1cn([C@H]2C[C@H](O)[C@@H](Cn3cc(COC(=O)Nc4ccn([C@@H]5O[C@H](CO)[C@@H](O)C5(F)F)c(=O)n4)nn3)O2)c(=O)[nH]c1=O`, the 50% inhibitory concentration (IC50) turned out to be 13.4 µM.
Take `Cc1cn([C@H]2C[C@H](OC(=O)OC(C)(C)C)[C@@H](Cn3cc(CNc4ccn([C@@H]5O[C@H](CO)[C@@H](O)C5(F)F)c(=O)n4)nn3)O2)c(=O)[nH]c1=O`: the IC50 amounted to 6.07 µM.
Regarding `Cc1cn([C@H]2C[C@H](OC(=O)OC(C)(C)C)[C@@H](Cn3cc(COC(=O)Nc4ccn([C@@H]5O[C@H](CO)[C@@H](O)C5(F)F)c(=O)n4)nn3)O2)c(=O)[nH]c1=O`, the half-maximal inhibitory concentration (IC50) was 8.5 µM.
Same read-out and setting: the same measure for `O=C(Nc1ccn([C@@H]2O[C@H](Cn3cc(CNc4ccn([C@@H]5O[C@H](CO)[C@@H](O)C5(F)F)c(=O)n4)nn3)[C@@H](O)C2(F)F)c(=O)n1)OCc1ccccc1`: 4.31 µM.
As to `O=C(Nc1ccn([C@@H]2O[C@H](Cn3cc(CNc4ccn([C@@H]5O[C@H](CO)[C@@H](O)C5(F)F)c(=O)n4)nn3)[C@@H](OC(=O)c3ccccc3)C2(F)F)c(=O)n1)c1ccccc1`, the IC50 was found to be 6.01 µM.

A further assay concerns U-87 MG. Description: Cytotoxicity in human U87 cells assessed as reduction in cell viability incubated for 72 hrs by SRB assay. Format: functional, cell-based, U-87MG ATCC.
Conditions: not given
In outline:
as §1
`Cc1cn([C@H]2C[C@H](O)[C@@H](Cn3cc(COC(=O)Nc4ccn([C@@H]5O[C@H](CO)[C@@H](O)C5(F)F)c(=O)n4)nn3)O2)c(=O)[nH]c1=O`: the IC50 was determined as 13.5 µM.
For `Cc1cn([C@H]2C[C@H](OC(=O)OC(C)(C)C)[C@@H](Cn3cc(CNc4ccn([C@@H]5O[C@H](CO)[C@@H](O)C5(F)F)c(=O)n4)nn3)O2)c(=O)[nH]c1=O`, the IC50 amounted to 6.97 µM.
As for `Cc1cn([C@H]2C[C@H](OC(=O)OC(C)(C)C)[C@@H](Cn3cc(COC(=O)Nc4ccn([C@@H]5O[C@H](CO)[C@@H](O)C5(F)F)c(=O)n4)nn3)O2)c(=O)[nH]c1=O`, the IC50 worked out at 9.68 µM.
Still for that read-out and setting: the value for `O=C(Nc1ccn([C@@H]2O[C@H](Cn3cc(CNc4ccn([C@@H]5O[C@H](CO)[C@@H](O)C5(F)F)c(=O)n4)nn3)[C@@H](O)C2(F)F)c(=O)n1)OCc1ccccc1` was 4.45 µM; that for `O=C(Nc1ccn([C@@H]2O[C@H](Cn3cc(CNc4ccn([C@@H]5O[C@H](CO)[C@@H](O)C5(F)F)c(=O)n4)nn3)[C@@H](OC(=O)c3ccccc3)C2(F)F)c(=O)n1)c1ccccc1` was 5.5 µM.

The subject of the next assay is HepG2. Description: Cytotoxicity in human HepG2 cells assessed as reduction in cell viability incubated for 72 hrs by SRB assay. Format: functional, cell-based. The settings on record: HepG2, 72 h. In outline:
as §1
On to `Cc1cn([C@H]2C[C@H](O)[C@@H](Cn3cc(COC(=O)Nc4ccn([C@@H]5O[C@H](CO)[C@@H](O)C5(F)F)c(=O)n4)nn3)O2)c(=O)[nH]c1=O`, for which the IC50 is 14.6 µM.
Same read-out and setting: the value for `Cc1cn([C@H]2C[C@H](OC(=O)OC(C)(C)C)[C@@H](Cn3cc(CNc4ccn([C@@H]5O[C@H](CO)[C@@H](O)C5(F)F)c(=O)n4)nn3)O2)c(=O)[nH]c1=O` was 6.34 µM; that for `Cc1cn([C@H]2C[C@H](OC(=O)OC(C)(C)C)[C@@H](Cn3cc(COC(=O)Nc4ccn([C@@H]5O[C@H](CO)[C@@H](O)C5(F)F)c(=O)n4)nn3)O2)c(=O)[nH]c1=O` was 11.1 µM.
On the same count and under the same terms, the value for `O=C(Nc1ccn([C@@H]2O[C@H](Cn3cc(CNc4ccn([C@@H]5O[C@H](CO)[C@@H](O)C5(F)F)c(=O)n4)nn3)[C@@H](O)C2(F)F)c(=O)n1)OCc1ccccc1` was 4.64 µM.
For `O=C(Nc1ccn([C@@H]2O[C@H](Cn3cc(CNc4ccn([C@@H]5O[C@H](CO)[C@@H](O)C5(F)F)c(=O)n4)nn3)[C@@H](OC(=O)c3ccccc3)C2(F)F)c(=O)n1)c1ccccc1`, the IC50 worked out at 5.82 µM.

For another assay, the system named is NHDF. Nature of the assay: Cytotoxicity in human NHDF cells assessed as reduction in cell viability incubated for 72 hrs by SRB assay. Type of assay: cell-based.
Conditions: not given
In outline: as §1
Consider `Cc1cn([C@H]2C[C@H](O)[C@@H](Cn3cc(COC(=O)Nc4ccn([C@@H]5O[C@H](CO)[C@@H](O)C5(F)F)c(=O)n4)nn3)O2)c(=O)[nH]c1=O`, for which the half-maximal inhibitory concentration (IC50) came out at 16.9 µM.
On to `Cc1cn([C@H]2C[C@H](OC(=O)OC(C)(C)C)[C@@H](Cn3cc(CNc4ccn([C@@H]5O[C@H](CO)[C@@H](O)C5(F)F)c(=O)n4)nn3)O2)c(=O)[nH]c1=O`, for which the IC50 came out at 14.2 µM.
Same read-out and setting: the value for `Cc1cn([C@H]2C[C@H](OC(=O)OC(C)(C)C)[C@@H](Cn3cc(COC(=O)Nc4ccn([C@@H]5O[C@H](CO)[C@@H](O)C5(F)F)c(=O)n4)nn3)O2)c(=O)[nH]c1=O` was 15 µM.
The same measure, in the same setting: the value for `O=C(Nc1ccn([C@@H]2O[C@H](Cn3cc(CNc4ccn([C@@H]5O[C@H](CO)[C@@H](O)C5(F)F)c(=O)n4)nn3)[C@@H](O)C2(F)F)c(=O)n1)OCc1ccccc1` was 10.1 µM; that for `O=C(Nc1ccn([C@@H]2O[C@H](Cn3cc(CNc4ccn([C@@H]5O[C@H](CO)[C@@H](O)C5(F)F)c(=O)n4)nn3)[C@@H](OC(=O)c3ccccc3)C2(F)F)c(=O)n1)c1ccccc1` was 14.2 µM.

Tested on in another assay: not listed separately
Nature of the assay: Selectivity index, ratio of IC50 for cytotoxicity in human NHDF cells to IC50 for cytotoxicity in human HeLa cells.
Conditions: not given
In outline:
(§2)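 Selectivity index is the IC50 in normal HDF fibroblasts divided by the IC50 in the given cancer line.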
Take `O=C(Nc1ccn([C@@H]2O[C@H](Cn3cc(CNc4ccn([C@@H]5O[C@H](CO)[C@@H](O)C5(F)F)c(=O)n4)nn3)[C@@H](O)C2(F)F)c(=O)n1)OCc1ccccc1`: the “Ratio IC50” value is recorded as 2.39.

Tested on in a further assay: not listed separately
Description: Selectivity index, ratio of IC50 for cytotoxicity in human NHDF cells to IC50 for cytotoxicity in human KB cells.
Conditions: not given
In outline:
as §2
For the compound `O=C(Nc1ccn([C@@H]2O[C@H](Cn3cc(CNc4ccn([C@@H]5O[C@H](CO)[C@@H](O)C5(F)F)c(=O)n4)nn3)[C@@H](O)C2(F)F)c(=O)n1)OCc1ccccc1`, the “Ratio IC50” value is recorded as 2.44.

Tested on in another assay: not listed separately
Description: Selectivity index, ratio of IC50 for cytotoxicity in human NHDF cells to IC50 for cytotoxicity in human A549 cells.
Conditions: not given
In outline:
as §2
As for `O=C(Nc1ccn([C@@H]2O[C@H](Cn3cc(CNc4ccn([C@@H]5O[C@H](CO)[C@@H](O)C5(F)F)c(=O)n4)nn3)[C@@H](O)C2(F)F)c(=O)n1)OCc1ccccc1`, the “Ratio IC50” value was found to be 2.34.

Tested on in a further assay: not listed separately
Description: Selectivity index, ratio of IC50 for cytotoxicity in human NHDF cells to IC50 for cytotoxicity in human U87 cells.
Conditions: not given
The procedure, abridged: as §2
`O=C(Nc1ccn([C@@H]2O[C@H](Cn3cc(CNc4ccn([C@@H]5O[C@H](CO)[C@@H](O)C5(F)F)c(=O)n4)nn3)[C@@H](O)C2(F)F)c(=O)n1)OCc1ccccc1`: the “Ratio IC50” value is 2.27.

Tested on in the next assay: not listed separately
Nature of the assay: Selectivity index, ratio of IC50 for cytotoxicity in human NHDF cells to IC50 for cytotoxicity in human HepG2 cells.
Conditions: not given
In outline: as §2
For `O=C(Nc1ccn([C@@H]2O[C@H](Cn3cc(CNc4ccn([C@@H]5O[C@H](CO)[C@@H](O)C5(F)F)c(=O)n4)nn3)[C@@H](O)C2(F)F)c(=O)n1)OCc1ccccc1`, the “Ratio IC50” value is 2.18.
